Assay results published in publication PMC10147382 (ACS chemical neuroscience, 2022).
Where “and” joins values, the source holds several entries; their conditions need not be identical. Identical values can stand only once. Like-named read-outs stand apart in the source and are kept apart here.

How the values were obtained:
[1] = target: T1, 5-HT2A receptor (Homo sapiens, UniProt P28223); assay: G protein; type: cell-based
Target sequence in this assay (P28223 whole entry): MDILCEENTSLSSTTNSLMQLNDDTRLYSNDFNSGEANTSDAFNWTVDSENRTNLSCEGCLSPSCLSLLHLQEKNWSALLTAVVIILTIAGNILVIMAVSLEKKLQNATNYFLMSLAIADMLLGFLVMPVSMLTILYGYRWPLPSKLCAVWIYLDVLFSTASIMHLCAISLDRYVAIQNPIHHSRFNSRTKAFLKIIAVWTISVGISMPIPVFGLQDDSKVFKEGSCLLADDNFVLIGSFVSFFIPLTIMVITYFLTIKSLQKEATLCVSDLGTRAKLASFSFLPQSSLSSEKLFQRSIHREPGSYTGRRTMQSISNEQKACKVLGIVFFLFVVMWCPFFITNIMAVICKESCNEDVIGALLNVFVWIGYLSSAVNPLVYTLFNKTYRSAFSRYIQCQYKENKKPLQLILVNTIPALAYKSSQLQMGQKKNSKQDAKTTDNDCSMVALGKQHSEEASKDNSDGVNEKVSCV

[2] = target: T2, 5-HT2B receptor (Homo sapiens, UniProt P41595); assay: G protein; type: cell-based
[3] = target: T3, 5-HT2C receptor (Homo sapiens, UniProt P28335); assay: G protein; type: cell-based
T3 sequence (P28335 33-458): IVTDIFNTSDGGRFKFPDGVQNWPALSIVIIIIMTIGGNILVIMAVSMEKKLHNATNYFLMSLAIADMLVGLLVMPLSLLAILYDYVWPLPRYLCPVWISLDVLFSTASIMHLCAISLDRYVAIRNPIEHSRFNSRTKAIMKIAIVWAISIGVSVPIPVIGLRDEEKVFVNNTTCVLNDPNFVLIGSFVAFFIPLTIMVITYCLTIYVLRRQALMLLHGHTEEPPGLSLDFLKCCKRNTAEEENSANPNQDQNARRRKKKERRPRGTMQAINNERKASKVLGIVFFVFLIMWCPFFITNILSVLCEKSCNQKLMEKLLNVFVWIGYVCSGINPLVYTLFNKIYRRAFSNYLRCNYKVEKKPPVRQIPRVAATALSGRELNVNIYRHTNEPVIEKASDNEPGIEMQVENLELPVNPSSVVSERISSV

[4] = target: 5-HT1A receptor (Homo sapiens, UniProt P08908); assay: 5-HTome G protein activation BRET screen; type: cell-based; settings: 5-HTome screen
Outline: (§1)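 Human 5-HT receptors (12 in the panel) are tested by G protein-dissociation BRET2. Cells are reverse-transfected about 48 h before assay with receptor:Gα-Rluc8:Beta:GFP2-γ (TRUPATH) at 1:1:1:1 and plated in 1% dFBS. Drug is added in HBSS/20 mM HEPES pH 7.4 with 0.3% BSA and 0.03% ascorbic acid, then incubated 60 min at 37°C. Coelenterazine 400a is 5 uM final. The 510/400 ratio is normalized to % positive control, with EC50/Emax from log(agonist) vs response. Three independent experiments in triplicate.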

[5] = target: 5-HT1B receptor (Homo sapiens, UniProt P28222); assay: 5-HTome G protein activation BRET screen; type: cell-based; settings: 5-HTome screen
Outline: as §1

[6] = target: 5-HT1D receptor (Homo sapiens, UniProt P28221); assay: 5-HTome G protein activation BRET screen; type: cell-based; settings: 5-HTome screen
Outline: as §1

[7] = target: 5-HT1e receptor (Homo sapiens, UniProt P28566); assay: 5-HTome G protein activation BRET screen; type: cell-based; settings: 5-HTome screen
Outline: as §1

[8] = target: 5-HT1F receptor (Homo sapiens, UniProt P30939); assay: 5-HTome G protein activation BRET screen; type: cell-based
Outline: as §1

[9] = target: T1, 5-HT2A receptor; assay: Calcium flux assay; type: cell-based
Outline: (§2)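 Flp-In 293 T-Rex cells stably carry tetracycline-inducible human 5-HT2A or 5-HT2C. Expression is induced with tetracycline (2 ug/mL) the day before, with about 7,500 cells/well in 1% dialyzed FBS. Cells are loaded with Fluo-4 Direct for 1 h at 37°C in HBSS/20 mM HEPES pH 7.4 with 2.5 mM probenecid, then held 15 min at RT. Fluorescence is read 10 s baseline, then 5-10 min after drug. Peak fold-over-basal or AUC is normalized to % 5-HT, with EC50/Emax from nonlinear regression.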
Target sequence in this assay (P28223 whole entry): as the sequence (P28223 whole entry) above

[10] = target: T3, 5-HT2C receptor; assay: Calcium flux assay; type: cell-based; settings: relative to 5-HT
Outline: as §2

[11] = target: T1, 5-HT2A receptor; assay: Radioligand displacement assay; type: binding; settings: standard radioligand 125I-DOI
Target sequence in this assay (P28223 whole entry): as the sequence (P28223 whole entry) above

[12] = test system: mice; assay: Head twitch response; type: in vivo, mouse
[13] = test system: mice; assay: Open field test; type: in vivo, mouse; settings: for effect on general locomotion: s.c.
[14] = test system: mice; assay: Elevated plus maze; type: in vivo, mouse; settings: 30 minutes and 4 hours post single s.c. injection
Outline: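 Elevated plus maze in mice given a single subcutaneous injection of test compound or a reference psychedelic. Time in open vs closed arms and arm entries are scored at 30 min and 4 h post-injection. n=10/group, mean ± S.E.M. Analysis is two-way ANOVA with Dunnett's post hoc test.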

[15] = test system: mice; assay: Novelty suppressed feeding; type: in vivo, mouse; settings: 7 days post-drug administration; 10mg/kg
[16] = test system: auxilin knockout (KO) mice; assay: Auxilin KO Parkinson's model, balance beam; type: in vivo, mouse; settings: 10 mg/kg i.p., 15 to 30 minutes after treatment
Outline: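 Auxilin KO and WT mice aged 9-12 months, sex balanced, n=5-7/group. Vehicle is 0.85% saline i.p. at 10 ml/kg. Test compound is 10 mg/kg i.p. in 0.85% saline with 2 molar equivalents of glacial acetic acid, at 10 ml/kg. Baseline testing is done one week before treatment and repeated 15-30 min post-dose. Balance beam: mice walk a raised narrow beam to a safety box, scored as average crossing time and crossings per minute. Mean ± S.E.M.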

[17] = test system: auxilin knockout (KO) mice; assay: Auxilin KO Parkinson's model, hind limb clasping; type: in vivo, mouse; settings: 10 mg/kg i.p., 15 to 30 minutes after treatment
Outline: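 Auxilin KO and WT mice aged 9-12 months, sex balanced, n=5-7/group, treated i.p. with vehicle (0.85% saline) or test compound at 10 mg/kg in saline with 2 molar equivalents of acetic acid, at 10 ml/kg. Testing is done one week pre-treatment and 15-30 min post-dose. Mice are held by the tail base and lowered for 30 s. Clasping is scored 0 (none), 1 (one limb) or 2 (both limbs), and total clasping duration is recorded. Kruskal-Wallis with Dunn's post hoc test.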

[18] = test system: humans; settings: cited from earlier work
[19] = test system: patients; settings: cited from earlier work
[20] = test system: cats; settings: cited from earlier work
[21] = test system: rabbits; settings: cited from earlier work
[22] = test system: rats; settings: 10 mg/kg, s.c. or i.p. ref 12, 13; cited from earlier work
[23] = target: T1, 5-HT2A receptor; assay: SafetyScreen44 broad screen; type: binding; settings: 10 uM Ariadne; positive hit threshold
Outline: (§3)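 Broad binding screen of 44 targets (GPCRs, nuclear receptors, ion channels, monoamine transporters, enzymes) with racemic test compound at 10 uM. Read-out is % displacement of each target's standard radioligand. A positive hit is defined as more than 50% displacement.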
Target sequence in this assay (P28223 whole entry): as the sequence (P28223 whole entry) above

[24] = target: T2, 5-HT2B receptor; assay: SafetyScreen44 broad screen; type: binding; settings: 10 uM Ariadne; positive hit threshold
Outline: as §3

[25] = target: serotonin transporter (SERT) (Homo sapiens, UniProt P31645); assay: SafetyScreen44 broad screen; type: binding; settings: 10 uM
Outline: as §3

[26] = target: dopamine transporter (DAT) (Homo sapiens, UniProt Q01959); assay: SafetyScreen44 broad screen; type: binding; settings: 10 uM
Outline: as §3

[27] = target: norepinephrine transporter (NET) (Homo sapiens, UniProt P23975); assay: SafetyScreen44 broad screen; type: binding; settings: 10 uM
Outline: as §3

[28] = target: dopamine 1 receptor (Homo sapiens, UniProt P21728); assay: Activity at other aminergic receptors
[29] = target: dopamine 2 receptor (Homo sapiens, UniProt P14416); assay: Activity at other aminergic receptors
[30] = target: adrenergic receptors; assay: Activity at other aminergic receptors; settings: no/low activity
[31] = target: T1, 5-HT2A receptor; assay: β-arrestin2 recruitment BRET assay; type: cell-based
Target sequence in this assay (P32121 whole entry): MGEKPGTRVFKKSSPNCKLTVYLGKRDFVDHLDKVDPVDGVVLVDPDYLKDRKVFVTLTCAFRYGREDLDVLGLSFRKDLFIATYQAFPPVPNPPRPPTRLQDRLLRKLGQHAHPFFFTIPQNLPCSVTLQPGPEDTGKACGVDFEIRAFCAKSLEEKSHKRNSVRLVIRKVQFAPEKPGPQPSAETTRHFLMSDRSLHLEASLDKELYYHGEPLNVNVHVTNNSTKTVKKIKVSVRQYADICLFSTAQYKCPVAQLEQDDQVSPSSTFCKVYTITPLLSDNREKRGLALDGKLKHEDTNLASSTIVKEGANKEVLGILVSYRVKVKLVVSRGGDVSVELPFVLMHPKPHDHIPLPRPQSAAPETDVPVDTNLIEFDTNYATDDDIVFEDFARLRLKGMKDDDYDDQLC
Target sequence in this assay (P28223 whole entry): as the sequence (P28223 whole entry) above

[32] = Brain and plasma pharmacokinetic evaluation; type: in vivo, mouse; settings: brain and plasma PK
[33] = test system: rats; settings: cited from earlier work
[34] = test system: rats; settings: cited from earlier work; remark: listed apart in the source
[35] = test system: rat smooth muscle; settings: compared to serotonin and (R)-DOM ref 11; cited from earlier work
[36] = read-out: EC50 (Gq), Gq dissociation BRET

T2 sequence (P41595 whole entry): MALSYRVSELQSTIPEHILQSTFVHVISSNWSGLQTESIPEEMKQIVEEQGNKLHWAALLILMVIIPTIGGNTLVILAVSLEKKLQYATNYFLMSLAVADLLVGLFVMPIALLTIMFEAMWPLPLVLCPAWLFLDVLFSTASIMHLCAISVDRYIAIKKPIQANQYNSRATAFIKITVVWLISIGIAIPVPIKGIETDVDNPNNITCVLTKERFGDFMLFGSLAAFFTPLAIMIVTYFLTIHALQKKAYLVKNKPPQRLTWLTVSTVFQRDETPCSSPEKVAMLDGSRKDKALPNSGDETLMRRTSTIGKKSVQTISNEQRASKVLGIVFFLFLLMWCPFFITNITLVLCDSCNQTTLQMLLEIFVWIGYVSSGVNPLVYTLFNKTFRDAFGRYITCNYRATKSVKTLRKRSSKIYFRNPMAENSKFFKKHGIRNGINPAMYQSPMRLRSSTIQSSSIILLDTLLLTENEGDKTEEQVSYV
Sequence of 5-HT1F receptor (P30939 whole entry): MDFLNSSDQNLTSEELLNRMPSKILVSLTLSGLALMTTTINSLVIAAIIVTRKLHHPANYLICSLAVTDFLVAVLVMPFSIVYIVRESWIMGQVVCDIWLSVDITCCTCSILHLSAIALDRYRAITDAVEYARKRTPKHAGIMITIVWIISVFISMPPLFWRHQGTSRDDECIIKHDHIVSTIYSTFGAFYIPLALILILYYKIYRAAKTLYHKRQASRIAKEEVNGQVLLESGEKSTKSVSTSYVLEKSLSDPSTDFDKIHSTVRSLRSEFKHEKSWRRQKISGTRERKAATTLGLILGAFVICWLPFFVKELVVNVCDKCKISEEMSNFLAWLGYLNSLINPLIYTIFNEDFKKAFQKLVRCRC
Sequence of dopamine 2 receptor (P14416 whole entry): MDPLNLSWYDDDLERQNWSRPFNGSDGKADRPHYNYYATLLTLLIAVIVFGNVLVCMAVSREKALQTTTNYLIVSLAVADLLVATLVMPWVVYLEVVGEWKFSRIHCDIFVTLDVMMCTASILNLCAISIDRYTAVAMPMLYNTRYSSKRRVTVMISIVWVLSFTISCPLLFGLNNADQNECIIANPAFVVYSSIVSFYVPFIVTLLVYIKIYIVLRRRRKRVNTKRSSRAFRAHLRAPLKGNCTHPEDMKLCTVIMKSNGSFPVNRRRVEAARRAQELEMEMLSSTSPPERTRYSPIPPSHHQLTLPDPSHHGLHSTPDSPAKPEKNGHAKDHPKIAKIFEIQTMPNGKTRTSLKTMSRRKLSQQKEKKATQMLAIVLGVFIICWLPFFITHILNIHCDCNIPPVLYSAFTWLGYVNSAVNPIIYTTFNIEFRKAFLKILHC
Sequence of dopamine transporter (DAT) (Q01959 whole entry): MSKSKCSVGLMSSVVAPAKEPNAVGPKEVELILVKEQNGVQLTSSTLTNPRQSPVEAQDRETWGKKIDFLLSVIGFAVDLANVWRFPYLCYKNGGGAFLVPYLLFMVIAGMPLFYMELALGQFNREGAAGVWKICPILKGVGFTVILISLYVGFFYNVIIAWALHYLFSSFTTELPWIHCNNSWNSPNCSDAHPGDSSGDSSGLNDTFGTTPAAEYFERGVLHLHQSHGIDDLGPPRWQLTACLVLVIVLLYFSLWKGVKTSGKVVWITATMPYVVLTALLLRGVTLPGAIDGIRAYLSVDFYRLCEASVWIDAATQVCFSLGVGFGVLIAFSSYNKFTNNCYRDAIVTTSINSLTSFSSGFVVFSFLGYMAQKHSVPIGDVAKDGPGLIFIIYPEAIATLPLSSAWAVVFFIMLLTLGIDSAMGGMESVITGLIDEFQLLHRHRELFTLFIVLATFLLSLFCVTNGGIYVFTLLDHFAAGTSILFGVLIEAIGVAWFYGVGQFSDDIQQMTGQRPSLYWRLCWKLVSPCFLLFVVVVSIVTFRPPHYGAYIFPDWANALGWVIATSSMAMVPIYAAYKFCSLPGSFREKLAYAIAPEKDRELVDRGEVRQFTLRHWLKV
Sequence of dopamine 1 receptor (P21728 whole entry): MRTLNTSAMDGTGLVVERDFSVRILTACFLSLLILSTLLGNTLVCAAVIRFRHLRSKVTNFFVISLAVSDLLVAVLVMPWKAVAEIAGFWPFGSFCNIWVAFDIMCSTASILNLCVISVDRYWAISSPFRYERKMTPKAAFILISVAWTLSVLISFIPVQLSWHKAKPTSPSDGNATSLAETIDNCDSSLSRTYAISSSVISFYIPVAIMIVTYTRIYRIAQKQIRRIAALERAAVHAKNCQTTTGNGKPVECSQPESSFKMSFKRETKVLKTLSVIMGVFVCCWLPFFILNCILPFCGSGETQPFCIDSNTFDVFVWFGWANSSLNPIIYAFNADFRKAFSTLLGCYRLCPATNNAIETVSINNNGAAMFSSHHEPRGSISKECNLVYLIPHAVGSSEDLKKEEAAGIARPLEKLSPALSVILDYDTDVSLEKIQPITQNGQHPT
Sequence of serotonin transporter (SERT) (P31645 whole entry): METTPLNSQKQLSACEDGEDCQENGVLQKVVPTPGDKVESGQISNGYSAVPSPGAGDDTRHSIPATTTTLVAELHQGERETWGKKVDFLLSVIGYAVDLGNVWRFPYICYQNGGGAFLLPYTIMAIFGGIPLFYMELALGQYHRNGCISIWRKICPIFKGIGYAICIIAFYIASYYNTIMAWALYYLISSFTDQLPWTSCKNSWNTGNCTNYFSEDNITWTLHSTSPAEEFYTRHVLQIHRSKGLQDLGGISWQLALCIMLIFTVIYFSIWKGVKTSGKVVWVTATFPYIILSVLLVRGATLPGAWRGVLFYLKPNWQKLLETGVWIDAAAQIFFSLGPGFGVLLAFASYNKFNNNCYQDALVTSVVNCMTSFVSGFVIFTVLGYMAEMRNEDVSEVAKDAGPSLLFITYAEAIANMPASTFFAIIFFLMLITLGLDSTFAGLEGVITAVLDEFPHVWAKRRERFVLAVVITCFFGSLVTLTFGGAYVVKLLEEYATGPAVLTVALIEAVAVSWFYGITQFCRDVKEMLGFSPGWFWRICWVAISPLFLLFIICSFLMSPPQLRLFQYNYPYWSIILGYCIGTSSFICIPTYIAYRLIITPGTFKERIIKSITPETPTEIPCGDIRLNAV
Sequence of 5-HT1B receptor (P28222 whole entry): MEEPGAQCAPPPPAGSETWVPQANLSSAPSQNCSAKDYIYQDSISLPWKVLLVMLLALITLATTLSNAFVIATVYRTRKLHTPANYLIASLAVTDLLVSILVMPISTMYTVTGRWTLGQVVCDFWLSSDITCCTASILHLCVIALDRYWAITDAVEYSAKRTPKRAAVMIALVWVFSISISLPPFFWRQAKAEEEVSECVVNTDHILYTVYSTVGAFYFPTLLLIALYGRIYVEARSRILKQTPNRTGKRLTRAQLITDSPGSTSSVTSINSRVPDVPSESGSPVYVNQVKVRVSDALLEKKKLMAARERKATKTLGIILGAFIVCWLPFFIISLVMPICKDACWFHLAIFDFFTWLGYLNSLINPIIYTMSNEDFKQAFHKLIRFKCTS

SMILES: CC[C@@H](N)Cc1cc(OC)c(C)cc1OC [(R)-Ariadne]
- EC50 ([1]; 5-HTome screen): < 1000 nM
- Emax ([1]; 5-HTome screen): > 70%
- EC50 [1, 36]: 149 nM
- EC50 ([2]; 5-HTome screen): < 1000 nM
- Emax ([2]; 5-HTome screen): > 70%
- EC50 [2, 36]: 739 nM
- EC50 ([3]; 5-HTome screen): < 1000 nM
- Emax ([3]; 5-HTome screen): > 70%
- EC50 [3, 36]: 249 nM
- EC50 [4]: 300 to 600 nM
- EC50 [5]: 4000 nM
- EC50 [6]: 300 to 600 nM
- EC50 [7]: 300 to 600 nM
- EC50 ([8]; 5-HTome screen): 300 to 600 nM
- EC50 ([9]; read-out: EC50 (calcium flux)): 30 nM
- Emax (calcium flux) ([9]; relative to 5-HT): 96%
- Emax (calcium flux) [10]: 60%
- Ki [11]: 53 nM
- HTR after pretreatment with 5-HT2A antagonist MDL100,907 (volinanserin) ([12]; MDL100907 0.01 and 0.032 mg/kg ip 15 min prior): completely inhibited
- dose of peak (maximum) HTR ([12]; s.c.): 10 mg/kg
- effect on general locomotion ([13]; 10 mg/kg): minor sedative effect
- effect on general locomotion ([13]; 30 mg/kg): marked sedation
- time in the center of the arena ([13]; mouse, in vivo): trend for spending less time in the center of the arena
- effect on open arm entries and time [14]: acute anxiogenic-like effect
- latency to bite food pellets [15]: dose-dependent trend toward reducing latency to bite
- number of balance beam runs, Aux-KO mice post-treatment [16]: significantly higher and comparable to WT mice
- clasping duration, Aux-KO mice [17]: down to zero
- clasping score, Aux-KO mice [17]: down to zero
- hallucinogenic / psychoactive effect ([18]; 25 mg p.o. ref 6): no hallucinogenic effect but a mild threshold psychoactive effect
- psychedelic effects ([18]; 100-300 mg, geriatric senile subjects ref 38): no psychedelics effects
- hallucinogenic effects ([18]; up to 270 mg, healthy subjects ref 14): No hallucinations or perceptual alterations were observed
- hallucinogenic effects ([18]; up to (and beyond) 100 mg per day, route not specified ref 8): no hallucinations
- hallucinogenic effects ([18]; up to (and beyond) 100 mg per day, route not specified ref 8, listed as BL-3912A): lack of hallucinogenic effects
- effect in geriatric senile subjects ([19]; 50 mg per day ref 8): Improvement in alertness, mobility and sociability
- effect in subjects with Parkinson's disease ([19]; 100 mg per day ref 8): nearly complete remission of symptoms
- effect in patients with schizophrenia and bipolar disorder ([19]; 50-100 mg per day ref 8): rapid remission of psychotic symptoms
- DOM-like effects ([20]; 10 mg/kg, s.c., versus (R)-DOM 0.5 mg/kg): nearly no DOM-like effects
- shift in potency between (R)-DOM and (R)-Ariadne [21]: 25 fold
- avoidance behavior [22]: improved avoidance behavior

SMILES: CCC(N)Cc1cc(OC)c(C)cc1OC (stereo not shown) [Ariadne, 2-amino-1-(2,5-dimethoxy-4-methylphenyl)-butane]
- displacement of standard radioligands [23]: more than 50%
- displacement of standard radioligands [24]: more than 50%
- activity at SERT [25]: essentially no activity
- activity at DAT [26]: essentially no activity
- activity at NET [27]: essentially no activity
- Emax [1]: > 70%
- decrease in potency versus the alpha-methyl (DOx) counterpart ([1]; Gq dissociation (Gq versus G11 for Ariadne/DOM)): 4-to-6 fold and 6 fold
- Emax ([1]; read-out: Emax (Gq)): 80%
- Emax [2]: > 70%
- Emax [3]: > 70%
- selectivity of 5-HT2 agonism over 5-HT1F [8]: 0.5-1 log
- EC50 [28]: > 10000 nM
- EC50 [29]: > 10000 nM
- EC50 [30]: > 10000 nM
- decrease in potency versus the alpha-methyl (DOx) counterpart [31]: ~ 4.5 fold
- efficacy ([31]; normalized to 5-HT): 83%
- decrease in HTR count per 15 min compared to racemic DOPR ([12]; s.c.): > 3 fold
- dose of peak (maximum) HTR ([12]; s.c.): 10 mg/kg
- brain penetration [32]: high brain penetration
- hallucinogenic / psychoactive effect ([18]; 32 mg p.o. ref 6): no hallucinogenic effect but a mild threshold psychoactive effect
- subjective effect (online experience report) ([18]; 75 mg orally, male ref 36): mild MDMA-like effects, but no obvious hallucinogenic effect
- subjective effect (online experience report) ([18]; 125 mg orally, female ref 37): unique hybrid between MDMA-like and DOX/psychedelic-like activity
- dose leading to discernable psychoactive effects ([18]; aggregate of human data): > 50 mg
- dose up to which no hallucinogenic effects were observed ([18]; aggregate of human data): 100 to 300 mg
- combined score of DOM-like behavioral features ([20]; in comparison to (R)-DOM ref 10): low combined score of DOM-like behavioral features
- substitution in LSD trained animals [33]: substituted responding in LSD trained animals
- substitution for MDMA stimulus [34]: full substitution for MDMA stimulus
- serotonergic-like spasmogenic effect [35]: weak serotonergic-like effect
